Measured values from PubChem BioAssay AID2369 (The Scripps Research Institute Molecular Screening Center, 2010).
Calls of active or inactive are those of the source. How the calls were made is not given here.

What follows are compounds tested against Protein phosphatase methylesterase 1 (Mus musculus) (UniProt Q8BVQ5) (assay: PME-1 probe labeling blockade in lysate – cell lysate, mouse brain cytosol, FP-rhodamine, in-gel fluorescence, orthogonal assay for PME-1 inhibitor project, late-stage follow-up (AID 2369)). Conditions: FP-rhodamine gel ABPP, band fluorescence, at 20 µM, hits give high values.
Procedure, shortened: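 Test system: native PME-1, mouse brain cytosol. Timing: compound pre-incubation 30 min at 25 °C, probe labeling 45 min. Technique: gel fluorescence scan.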

Sequence of Protein phosphatase methylesterase 1 (Mus musculus) (Q8BVQ5 whole entry, looked up): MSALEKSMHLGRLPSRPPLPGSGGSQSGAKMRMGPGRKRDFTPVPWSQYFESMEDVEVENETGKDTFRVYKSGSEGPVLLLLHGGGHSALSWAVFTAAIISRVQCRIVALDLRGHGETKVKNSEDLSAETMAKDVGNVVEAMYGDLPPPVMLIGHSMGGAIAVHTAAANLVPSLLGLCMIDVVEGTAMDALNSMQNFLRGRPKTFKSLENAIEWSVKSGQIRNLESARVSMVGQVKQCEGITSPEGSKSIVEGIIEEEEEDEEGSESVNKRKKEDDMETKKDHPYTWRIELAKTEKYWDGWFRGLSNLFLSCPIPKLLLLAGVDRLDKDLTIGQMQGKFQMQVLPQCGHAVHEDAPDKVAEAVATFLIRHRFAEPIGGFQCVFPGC

Structure (SMILES) | inhibition
N#C/C(=C\c1cccn1S(=O)(=O)c1cccc(C(=O)O)c1)S(=O)(=O)c1ccc(F)cc1 | 60% (inactive)
CS(=O)(=O)/C(C#N)=C/c1cn(Cc2cnc(Cl)s2)c2ccccc12 | 0% (inactive)
Cc1cc(C)n(-c2ccc(-n3cccc3/C=C(/C#N)S(=O)(=O)c3ccccc3)cc2)n1 | 0% (inactive)
Cc1ccc(-c2nc3sccn3c2/C=C(\C#N)S(C)(=O)=O)cc1 | 0% (inactive)
COC(=O)c1[nH]c2ccccc2c1/C=C(\C#N)S(C)(=O)=O | 0% (inactive)
N#C/C(=C\c1cccn1S(=O)(=O)c1cccc(Cl)c1)S(=O)(=O)c1ccc(F)cc1 | 80%
CS(=O)(=O)/C(C#N)=C\c1cnc(S(=O)(=O)c2ccccc2)s1 | 0% (inactive)
CCSc1ncc(/C=C(/C#N)S(C)(=O)=O)n1C | 0% (inactive)
N#C/C(=C\c1cccn1S(=O)(=O)c1cccc(C#N)c1)S(=O)(=O)c1ccc(Br)cc1 | 70%
Cc1cc(C)n(-c2ccc(-n3cccc3/C=C(\C#N)S(C)(=O)=O)cc2)n1 | 0% (inactive)
CS(=O)(=O)/C(C#N)=C/c1cccn1-c1ccc(OC(F)(F)F)cc1 | 0% (inactive)
CS(=O)(=O)/C(C#N)=C/c1cccn1-c1ccc(C(F)(F)F)cc1 | 0% (inactive)
COc1cccc(S(=O)(=O)n2cccc2/C=C(\C#N)S(=O)(=O)c2ccc(F)cc2)c1 | 60% (inactive)

More lines, now with the values ahead:

inhibition | Structure (SMILES)
0% (inactive) | Cc1ccc(-n2cccc2/C=C(\C#N)S(C)(=O)=O)c([N+](=O)[O-])c1
0% (inactive) | Cc1cc(C)c(/C=C(\C#N)S(=O)(=O)c2ccccc2)[nH]1
75% | N#C/C(=C\c1cccn1S(=O)(=O)c1cccc(OC(F)(F)F)c1)S(=O)(=O)c1ccc(F)cc1
0% (inactive) | N#C/C(=C\c1cccn1-c1ccc(OC(F)(F)F)cc1)S(=O)(=O)c1ccccc1
0% (inactive) | N#C/C(=C\c1cccn1-c1ccc(Cl)cc1)S(=O)(=O)c1ccccc1
85% | N#C/C(=C\c1cccn1S(=O)(=O)c1cccc(C#N)c1)S(=O)(=O)c1ccc(Cl)cc1
0% (inactive) | N#C/C(=C\c1cccn1-c1cc(Cl)cc(Cl)c1)S(=O)(=O)c1ccccc1
90% | N#C/C(=C\c1cccn1S(=O)(=O)c1cccc([N+](=O)[O-])c1)S(=O)(=O)c1ccc(F)cc1
0% (inactive) | CS(=O)(=O)/C(C#N)=C\c1ccc(-n2cc(/C=C(/C#N)S(C)(=O)=O)c3ccccc32)cc1
0% (inactive) | COc1ccc2[nH]c(/C=C(\C#N)S(C)(=O)=O)cc2c1
